For 167 variants, yeast fitness results are on record in the RNAGym collection of RNA variant scans (doi:10.1126/science.aae0568).

B1: tRNA (parent)
chain: GUUCCGUUGGCGUAAUGGUAACGCGUCUCCCUCCUAAGGAGAAGACUGCGGGUUCGAGUCCCGUACGGAACG

This sample holds only a part of the variants without activity.

In this data set the parent is B1. Briefly: yeast fitness relative to wild type (ratio to wild type); higher = fitter; tRNA-Arg(CCU), competitive growth, 37 C, YPD. The essentials: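 Start and end populations of a pooled competition were compared by 100-nucleotide paired-end sequencing of gene amplicons. The Saccharomyces cerevisiae strains carried tRNA-Arg(CCU) gene variants at the native genomic locus, synthesised with a 3% per-site mutation rate at 69 sites, and competed in YPD at 37°C for 24 hours in six parallel replicates. Darwinian fitness relative to wild type was based on the change in genotype frequencies. Genotypes required ≥ 100 starting reads, and estimates < 0.5 were set to 0.5.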
Regarding G18A A37G, the yeast fitness was found to be 0.547.
The same measure for G18A C27U G39A C60A: no more than 0.5.
Consider C11U C22U A43C C49U C55G C61U, for which the yeast fitness is no more than 0.5.
The same measure for G9A U19C C22A: 0.606; for A57G A65G C66U: 0.65.
For C24A G44A the value was 0.7; for C46G G58A, 0.989.
On to U32A A36U A70G, for which the yeast fitness was no more than 0.5.
Take C4A U26A A45U: the yeast fitness turned out to be 0.656.
For G25A C34A A40U, the yeast fitness is no more than 0.5.
As to C4A G51C C66U, the yeast fitness was no more than 0.5.
The same measure for U2C G56A A65G: 1.27; for U26A C29G A43G A45U A65U: no more than 0.5; for C5G A14C U16A C30U G38C G41C C46G: no more than 0.5.
Turning to G10C C22A C24G U53A C62U, the yeast fitness is no more than 0.5.
For G10C C22U the value was 0.803.
Take C24G U54C G67C: the yeast fitness was no more than 0.5.
For A15U G52C A65U G67C the value was no more than 0.5; for C5A C29U A45C, 0.546; for G17C C62G, 0.57.
Regarding U26G A37U G51A, the yeast fitness was no more than 0.5.
Regarding C4G G12U A14C C49U, the yeast fitness is no more than 0.5.
For U7G C22G U28A C31G C55A G68C the value was no more than 0.5; for A43C A69C, 1.04; for U3G G51A, 0.701.
For A21U A42G U59A C60A A69U the value was no more than 0.5; for A37C A43C A45C, no more than 0.5.
For C33G G63A the value was 0.6; for C24G A42G C55G, no more than 0.5.
In the case of C11U A15C U16C A21G, the yeast fitness is no more than 0.5.
For G18C G44A G63C A65C the value was no more than 0.5.
C27A U32G G51A G56C A70G: the yeast fitness is no more than 0.5.
The same measure for G6A C29G A43U: no more than 0.5; for G6A C33G C55G C61G: no more than 0.5.
For U28C G67U the value was 0.914; for G9A C27A A42C C49G G51C A65C, no more than 0.5.
Take U19C C27A C46A A70C: the yeast fitness is no more than 0.5.
Consider U47G G68C, for which the yeast fitness was determined as 0.563.
G6A A20C A57C: the yeast fitness was no more than 0.5.
For A14G A42G G48C the value was 0.568; for C29G A37U C55G, 0.549; for C27G A40G, 0.594.
On to G9C C27G C46G A65G, for which the yeast fitness was no more than 0.5.
For A36C U54A the value was no more than 0.5.
Turning to U3C C22U C55G U64A, the yeast fitness is no more than 0.5.
For C5G A15C U32C C46U U53G the value was no more than 0.5.
The same measure for C4A U8A G12C U19C C30U: no more than 0.5; for U2G C5A C55U C61A: no more than 0.5.
Consider C4A A15G C22U A36U C60A, for which the yeast fitness was no more than 0.5.
For U16A G23C C27G C34A G44A the value was no more than 0.5; for C11A C30U A45C, no more than 0.5; for G50C C55U A69G, 0.554.
Take C62U A65U G67A: the yeast fitness is 0.532.
In the case of U16C C34G A65U G67U, the yeast fitness is no more than 0.5.
For A14C C24G G41A G44A U53A C66U the value was no more than 0.5; for A21U A42G C62A, no more than 0.5; for G38A, 1.02.
As for A21U C61A G67A, the yeast fitness is no more than 0.5.
The same measure for U8A G39C A57G A65G: no more than 0.5; for A14C C34A A37G A70U: no more than 0.5; for U2C C31G G58A G67U: no more than 0.5.
The same measure for C31U A37G A45C: 0.618.
For U8A C22G C46G C66U the value was 0.567; for C31U G41U G56A, 0.686.
Take G17C C22G C55G C60A: the yeast fitness was no more than 0.5.
The same measure for A14G U19A C27G U28A C34A A36G A43G: 0.608; for U32C A37C G39C: no more than 0.5; for A14C A15U C27U U32C U35G A70U: no more than 0.5.
For U19A U28C A69C the value was 0.674.
As for G18A G25A C29G C34A, the yeast fitness is no more than 0.5.
For C22A G25A A69C the value was 0.784.
For C27U G44C G58C the value was 0.655.
As to A14U A21U, the yeast fitness amounted to 0.547.
With C24G C34G U47A C49A A65G, the yeast fitness was no more than 0.5.
Turning to G18C C22G G56A, the yeast fitness turned out to be 0.568.
For C24G A45C C46G C60G A69U the value was no more than 0.5.
The same measure for A20C C29U C49G A70U: no more than 0.5; for U8A A20C U35A G38C: no more than 0.5; for U7C C34U A45C C60G A65C: no more than 0.5.
As to G50A A57U, the yeast fitness worked out at 0.6.
Consider U3G C49G G56A, for which the yeast fitness was no more than 0.5.
In the case of G18C G25C U47C, the yeast fitness is no more than 0.5.
For A15C C22G A43C G52C the value was no more than 0.5; for C29U A37U C46U U59G, no more than 0.5; for A37G G58C A69C, 0.623.
Take C5A A37U C66U: the yeast fitness was no more than 0.5.
For G41A G58A, the yeast fitness was 1.
The same measure for C4U G39C C46G C49G: no more than 0.5; for U26C C30G A45U U53A C62U G68C: no more than 0.5.
Regarding A20G A37C A40G C49U, the yeast fitness is no more than 0.5.
The same measure for G23A C30U U35C: no more than 0.5; for A14C C34A G48C: no more than 0.5.
As to G10C A15G, the yeast fitness was determined as 0.786.
The same measure for C46U G50C: 0.819; for A20G C30U C46A G63U: no more than 0.5.
Consider G6A A15C A20U A36U G39A, for which the yeast fitness was no more than 0.5.
The same measure for C4G G68U: 0.865; for C22A A65U: 0.849.
With A15C C27A, the yeast fitness was 0.554.
For C4U U7A the value was 0.743; for G23C U53A A65U, no more than 0.5.
For C11G G39C the value was 0.6.
For U2A G12A C30A A43U A57G C60A G67A, the yeast fitness is no more than 0.5.
U13G: the yeast fitness was 1.03.
The same measure for U13C: 1.01; for U19A U64A: 0.807; for C22U C29U A40C: 0.667.
For U3A C27U C60A the value was no more than 0.5; for C31G A37U G39C A42C, no more than 0.5.
For C5U G23A U54C, the yeast fitness was no more than 0.5.
Take C5A C29U A57G U59C: the yeast fitness was no more than 0.5.
Turning to U3A C5U C46A, the yeast fitness is 0.724.
With A36G A43G A57C A65U, the yeast fitness was no more than 0.5.
The same measure for U35C C55A C60U A69U: no more than 0.5; for C5G C22A A37G G50C: 0.55; for U3A G38C G41C A65G: 0.78.
As to C4U A37G, the yeast fitness is 0.875.
For C27G A36C C46U G51C the value was 0.54.
For A45G U47C C62A A65U C66A the value was no more than 0.5.
For G9A C11G C22U A40G A42G the value was no more than 0.5.
Consider U2G G25C C29U C33U A40G G52A U59C A65U, for which the yeast fitness was found to be 0.581.
Consider U19C A20C A70U, for which the yeast fitness stood at 0.65.
The same measure for U8C C27U C34G C60A: 0.503; for A21C C24U U26A G38C C46G C62U A65C: no more than 0.5; for C5G C46U G67A: 0.683.
As for C22A G68C, the yeast fitness stood at 0.822.
For C33U U54C C61G the value was no more than 0.5; for C55A A70U, 0.658; for G17C C34U C61U, 0.55.
As for C11A A15C C24G U59A, the yeast fitness was no more than 0.5.
Turning to C60A G68C, the yeast fitness worked out at 0.734.
Consider G10A C11A C29A A45C A69U, for which the yeast fitness is no more than 0.5.
For the variant A21C U47A C60U G67C, the yeast fitness is no more than 0.5.
The same measure for G48C G67C: 0.563; for A40U U59A: 0.678; for C4A A36G C55A C61U: no more than 0.5.
The same measure for G10U G48A A70U: 0.649.
Regarding C4U G18A G23C C24G C46G U64G, the yeast fitness was no more than 0.5.
For C4U C29U G48A the value was 0.662; for C22G A45U, 0.712; for C5U U13A A15G A20G C22G C46G G51A, no more than 0.5.
The same measure for C22U C29G A36U G41C A45C C49U U54C C61U: no more than 0.5; for G10C G18A C30G G44A G48A G58A: no more than 0.5; for U35C A37U A42G G51A: no more than 0.5.
For the variant C11U C22G C62U G68C, the yeast fitness was determined as 0.542.
For C11A C29U C34G A36G the value was 0.607; for U3C A36G G39C C55U C66U, no more than 0.5; for G12C G23C A42U G44C U54A, no more than 0.5.
The same measure for A20C G68A A70C: 0.522; for A14C A36G A43U G68A: 0.522.
For U3A C4U A43C G50A A70U the value was no more than 0.5; for U2A U3G C29G C30G C46G A70G, no more than 0.5.
Take C11G U16C C27G: the yeast fitness is no more than 0.5.
For U8A C11U, the yeast fitness came to 0.633.
For A36U A42U the value was 0.71.
For U59G C66A the value was 0.62.
As to C4A G67U, the yeast fitness worked out at 0.843.
The same measure for U32C C33U: 0.659; for U7A C27U A57U A65C: no more than 0.5.
The same measure for G6U A70C: 0.813; for A45G C55A G58C: 0.537; for G12A G52A: 0.688.
The same measure for U3A U16A C22U A36C G38U G48C: no more than 0.5; for C46U C60U A65C: 0.589.
With U3A A36U A37G, the yeast fitness is no more than 0.5.
As to C11G A37C A42G C66G G68U, the yeast fitness was no more than 0.5.
With G25A A40U G58C, the yeast fitness was 0.973.
